Experimental data pooled from the literature.
Protocols differ between the studies behind these lines.
HLA class I histocompatibility antigen, A alpha chain: HLA class I histocompatibility antigen, A alpha chain (Homo sapiens, UniProt P04439)
BACE1: Beta-secretase 1 (BACE1, Homo sapiens, UniProt P56817)

For `CC[C@H](C)[C@H](NC(=O)[C@@H](N)CCCNC(=N)N)C(=O)N[C@@H](Cc1ccc(O)cc1)C(=O)NCC(=O)N1CCC[C@H]1C(=O)N1CCC[C@H]1C(=O)N[C@@H](Cc1c[nH]cn1)C(=O)N[C@@H](CCC(N)=O)C(=O)N[C@@H](Cc1ccccc1)C(=O)O`, the IC50 was 376 nM (HLA class I histocompatibility antigen, A alpha chain; cell-free assay).
For `COc1cc(C(F)(F)F)c(OC)cc1C1CCCNC1` (stereo not shown), the EC50 was 30.9 nM (5-hydroxytryptamine receptor 2C (Htr2c, Mus musculus, UniProt P34968); G protein activation; agonist; BRET).
`COc1cc2c(cc1OC)CN(CCc1ccc(NC(=O)c3cccc4c(=O)c5cccc(OC)c5[nH]c34)cc1)CC2` has a Ki of 943 nM (D(2) dopamine receptor (DRD2, Homo sapiens, UniProt P14416); cell-free assay).
With `C=CCOc1ccc(C(=O)/C=C/c2ccc(OC)cc2)c(OS(=O)(=O)c2ccc(OC)cc2)c1I` the IC50 was 18200 nM (BACE1; enzyme activity; inhibitor; fluorescence).
`CCOC(=O)c1ccc(OC(=O)CCCCCN=C(N)N)cc1` has an IC50 of 412 nM (Transmembrane protease serine 6 (Homo sapiens, UniProt Q8IU80); enzyme activity; inhibitor).
For `C=CCOc1ccc(C(=O)/C=C/c2cccc(F)c2)c(OS(=O)(=O)c2ccc(F)cc2)c1I`, the IC50 was 27800 nM (BACE1; enzyme activity; inhibitor; fluorescence).
With `CSCC[C@H](NC(=O)[C@@H](N)CCCCN)C(=O)N[C@@H](Cc1c[nH]c2ccccc12)C(=O)NCC(=O)N[C@@H](CCCCN)C(=O)N1CCC[C@H]1C(=O)N[C@@H](CCSC)C(=O)N[C@H](C(=O)N[C@@H](Cc1ccccc1)C(=O)O)[C@@H](C)O` the IC50 was 213 nM (HLA class I histocompatibility antigen, A alpha chain; cell-free assay).
The IC50 of `C=CCOc1ccc(C(=O)/C=C/c2ccc(OC)cc2)c(OS(=O)(=O)c2ccccc2[N+](=O)[O-])c1I` is reported as 23900 nM (BACE1; enzyme activity; inhibitor; fluorescence).
For `CSCC[C@H](NC(=O)[C@@H](N)CCCNC(=N)N)C(=O)N[C@@H](Cc1ccccc1)C(=O)NCC(=O)N1CCC[C@H]1C(=O)N[C@H](C(=O)N[C@@H](CCC(N)=O)C(=O)N[C@H](C(=O)N[C@@H](Cc1ccc(O)cc1)C(=O)O)[C@@H](C)O)C(C)C`, the IC50 was 45 nM (HLA class I histocompatibility antigen, A alpha chain; cell-free assay).
`CCCC[C@H](NC(C)=O)C(=O)N[C@H]1CC(=O)NCCCC[C@@H](C(=O)N2CCC[C@@H]2C(=O)N[C@@H](C(=O)N2CCC[C@@H]2C(N)=O)C(C)C)NC(=O)[C@H](Cc2c[nH]c3ccccc23)NC(=O)[C@H](CCCNC(=N)N)NC(=O)[C@@H](Cc2ccccc2)NC(=O)[C@@H]2CCCN2C1=O` has an EC50 of > 1000 nM (Melanocortin receptor 3 (MC3R, Homo sapiens, UniProt P41968); cAMP; agonist).
